Key:
[1] = AUC was measured from the graph plotted against blood plasma concentration and time at the dose of 300 uMol/kg,; format: ADME
Rattus norvegicus [2] = assay: In vivo percentage efficacy, measured as ability to decrease blood glucose percentage after 11.25 days.; format: functional; set-up: concentration or dose not given beside the values
In short: (§1)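 Rats (250-300 g) on high-fat purified diet, made diabetic by 40 mg/kg streptozotocin iv (tail vein) 3 days into diet. Selected by glucose criteria, including an oral glucose load (1.35 g/kg dextrose) after an 18 h fast. Dosed orally once daily at 70 µmol/kg in CMC for 11 days. Blood glucose taken 6 h post-dose (food removed). % efficacy: 100% = normalization to 60 mg/dL.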

Rattus norvegicus [3] = assay: Glucose levels were determined in an acute in vivo study for inhibition of gluconeogenesis in normal male Sprague-Dawley rats; format: functional; set-up: concentration or dose not given beside the values
In short: (§2)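 Normal male Sprague-Dawley rats (200-300 g) fasted 18 h; five per group given compound by oral gavage at 100 µmol/kg in carboxymethylcellulose vehicle or vehicle alone. At 3 h, cardiac-puncture blood under brief CO₂ anesthesia; serum β-hydroxybutyrate (ketones) and glucose expressed as % of control; Student's t-test.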

Rattus norvegicus [4] = assay: In vivo percentage efficacy, measured as ability to decrease blood glucose percentage after 8.25 days in rats; format: functional; set-up: concentration or dose not given beside the values; in short: as §1
Rattus norvegicus [5] = assay: Ketone levels were determined in an acute in vivo study for inhibition of gluconeogenesis in normal male Sprague-Dawley rats; format: functional; set-up: concentration or dose not given beside the values; in short: as §2
[6] = AUC was measured from the graph plotted against blood plasma concentration and time at the dose of 150 uMol/kg,; format: ADME
[7] = AUC was measured from the graph plotted against blood plasma concentration and time at the dose of 700 uMol/kg,; format: ADME
Rattus norvegicus [8] = assay: Testes weight (treated)/body weight(treated)]/[testes weight(control)/body weight(control)] x 100 at a dose of 700 uM/kg/day; format: functional
Rattus norvegicus [9] = assay: In vivo percentage efficacy, measured as ability to decrease blood glucose percentage after 8.25 days; format: functional; set-up: concentration or dose not given beside the values; in short: as §1
Rattus norvegicus [10] = assay: Testes weight (treated)/body weight(treated)]/[testes weight(control)/body weight(control)] x 100 at a dose of 700 umol/kg/day; format: functional
Rattus norvegicus [11] = assay: Testes weight (treated)/body weight(treated)]/[testes weight(control)/body weight(control)] x 100 at a dose of 350 umol/kg/day; format: functional
[12] = AUC was measured from the graph plotted against blood plasma concentration and time at the dose of 150 uMol/kg
[13] = AUC was measured from the graph plotted against blood plasma concentration and time at the dose of 300 uMol/kg; format: ADME, cell-free
Rattus norvegicus [14] = assay: In vivo percentage efficacy was measured as ability to decrease blood glucose percentage after 11.25 days in rats; format: functional; in short: as §1

SMILES | AUC [1] | Efficacy (Rattus norvegicus [2]) | Control (Rattus norvegicus [3]) | Efficacy (Rattus norvegicus [4]) | Serum ketone level, % of control (Rattus norvegicus [5]) | also measured
CO/N=C(\OC(=O)c1ccc(C(=O)C(C)(C)C)cc1)c1ccc(C(=O)C(C)(C)C)cc1 | 85 µg·h/mL | <59% | 98% | <64% | <30% | AUC [7]: 325 µg·h/mL; Control (Rattus norvegicus [8]): 96%
CC(C)(C)C(=O)c1ccc(C(N)=O)cc1 | – | – | – | – | – | Control (Rattus norvegicus [10]): <48%
CC(C)(C)O/N=C(\OC(=O)c1ccc(C(=O)C(C)(C)C)cc1)c1ccc(C(=O)C(C)(C)C)cc1 | 55 µg·h/mL | <98% | <70% | <80% | <50% | Control (Rattus norvegicus [8]): 102%
CC(C)(C)C(O)c1ccc(C(=O)O)cc1 (centres undefined) | – | – | <50% | – | – | Control (Rattus norvegicus [11]): <74%
COC(c1ccc(C(=O)O)cc1)C(C)(C)C (centres undefined) | 1020 µg·h/mL | <59% | <81% | – | <17% | Efficacy (Rattus norvegicus [9]): <23%
CC(C)(C)C1(c2ccc(C(=O)O)cc2)OCCCO1 | 1400 µg·h/mL | <65% | 111% | – | <15% | Efficacy (Rattus norvegicus [9]): <41%
Cc1ccc(C2(C(C)(C)C)OCCO2)cc1 | – | <64% | <58% | – | <12% | AUC [12]: 1510 µg·h/mL; AUC [7]: 3560 µg·h/mL; Control (Rattus norvegicus [10]): <52%; Efficacy (Rattus norvegicus [9]): <52%
CC(C)(C)C(=O)c1ccc(C(=O)O)cc1 | – | – | – | – | – | Control (Rattus norvegicus [10]): <47%
CC(C)(C)C(=O)c1ccc(C(=O)NC(=O)c2ccc(C(=O)C(C)(C)C)cc2)cc1 | 122 µg·h/mL | – | 92% | – | <21% | AUC [7]: 2670 µg·h/mL; Control (Rattus norvegicus [10]): 101%
C=CCO/N=C(\OC(=O)c1ccc(C(=O)C(C)(C)C)cc1)c1ccc(C(=O)C(C)(C)C)cc1 | 158 µg·h/mL | <85% | 105% | <53% | <43% | –
C=CCOC(c1ccc(C(=O)O)cc1)C(C)(C)C (centres undefined) | – | – | 107% | – | <29% | AUC [13]: 941 µg·h/mL
CC(C)(C)C(=O)c1ccc(C(=O)N(C(=O)c2ccc(C(=O)C(C)(C)C)cc2)C(=O)c2cccnc2)cc1 | – | <74% | 95% | – | <46% | AUC [13]: 64 µg·h/mL; Efficacy (Rattus norvegicus [9]): <73%; Control (Rattus norvegicus [11]): 95%
CO/N=C(\OC(=O)c1ccc([C@@H](O)C(C)(C)C)cc1)c1ccc([C@H](O)C(C)(C)C)cc1 (relative stereo) | 2370 µg·h/mL | – | <61% | – | <17% | –
CC1(C)COC(c2ccc(C(=O)O)cc2)(C(C)(C)C)OC1 | 263 µg·h/mL | – | 105% | – | <18% | –
CC(C)(C)[C@H](O)c1ccc(C(=O)O)cc1 | – | – | 94% | – | <80% | Control (Rattus norvegicus [11]): <62%
CC(C)(C)C(=O)c1ccc(C(=O)O/C(=N\OCCO)c2ccc(C(=O)C(C)(C)C)cc2)cc1 | 565 µg·h/mL | <92% | 98% | <92% | <15% | AUC [6]: 122 µg·h/mL
CC(C)(C)[C@@H](O)c1ccc(C(=O)O)cc1 | – | – | <42% | <64% | <23% | Control (Rattus norvegicus [11]): <59%; Efficacy (Rattus norvegicus [14]): <63%

Second part, led by results:

AUC [1] | SMILES | Efficacy (Rattus norvegicus [2]) | Control (Rattus norvegicus [3]) | Efficacy (Rattus norvegicus [4]) | Serum ketone level, % of control (Rattus norvegicus [5]) | also measured
1850 µg·h/mL | COCCO/N=C(\OC(=O)c1ccc(C(=O)C(C)(C)C)cc1)c1ccc(C(=O)C(C)(C)C)cc1 | <108% | <49% | <109% | <19% | –
2030 µg·h/mL | CC(C)(C)C(=O)c1ccc(C(=O)O/C(=N\OCC(=O)O)c2ccc(C(=O)C(C)(C)C)cc2)cc1 | <102% | <63% | <90% | <19% | AUC [6]: 1000 µg·h/mL
964 µg·h/mL | CC(C)(C)C(=O)c1ccc(C(=O)N[C@@H](Cc2ccccc2)C(=O)O)cc1 | – | – | – | <4% | AUC [7]: 2930 µg·h/mL
1630 µg·h/mL | CC(C)(C)C(=O)c1ccc(C(=O)O/C(=N\OCCCC(=O)O)c2ccc(C(=O)C(C)(C)C)cc2)cc1 | – | <70% | – | <15% | –
1080 µg·h/mL | CC(C)(C)C(=O)c1ccc(C(=O)N(CC(=O)O)C(=O)c2ccc(C(=O)C(C)(C)C)cc2)cc1 | <47% | <56% | – | <6% | Efficacy (Rattus norvegicus [9]): <53%
886 µg·h/mL | CC(C)(C)C(=O)c1ccc(C2=NCCO2)cc1 | – | <74% | – | <20% | –
413 µg·h/mL | CC(C)(C)C(=O)c1ccc(C2=N[C@@H](Cc3ccccc3)C(=O)O2)cc1 | – | <90% | – | <21% | –
155 µg·h/mL | CC(C)O/N=C(\OC(=O)c1ccc(C(=O)C(C)(C)C)cc1)c1ccc(C(=O)C(C)(C)C)cc1 | <98% | 94% | <80% | <41% | AUC [6]: 94 µg·h/mL
588 µg·h/mL | CC(C)(C)C(=O)c1ccc(C(=O)NC(=O)c2ccc(F)cc2)cc1 | <54% | <65% | – | <13% | AUC [7]: 2570 µg·h/mL; Control (Rattus norvegicus [10]): <63%; Efficacy (Rattus norvegicus [9]): <57%
